Our source for the cytotoxicity values is ChEMBL document CHEMBL4513216, “Probing the Open Global Health Chemical Diversity Library for Multistage-Active Starting Points for Next-Generation Antimalarials” (ACS Infect Dis, 2020).

This data set in a line: Toxicity liver stage against HepG2, at 10uM. It is filed as cell-based. Also noted: test concentration 10 uM, cell line HepG2-A16-CD81EGFP. The following applies: human, HepG2-A16-CD81EGFP cells; read-out: INHIBITION
Summed up: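 Uninfected HepG2-A16-CD81EGFP cells, 3 × 10^3 per well, 1536-well, plated on prespotted compound at 10 μM final, parasite-free screening media added to match infected plates; puromycin 10 μM positive, DMSO 0.5% negative; run in parallel with 48 h PbLuc assay at 37 °C, 5% CO2; viability by CellTiter-Glo luminescence, normalized to controls.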
Turning to `Cc1n[nH]c(C)c1CC(=O)NCc1ccccc1Cl`, the cytotoxicity at 10 µM was determined as 9.87%.

As to `CC(C)CCN1C(=O)c2ccc(C(=O)NCCc3c[nH]cn3)cc2C1=O`, the cytotoxicity at 10 µM is -12.5%.

Regarding `COc1cn(CC(N)=O)c(CSc2nccc(C)n2)cc1=O`, the cytotoxicity at 10 µM was -12.1%.

As to `N#Cc1cccnc1OC1CCN(S(=O)(=O)c2ccc(F)c(Cl)c2)CC1`, the cytotoxicity at 10 µM is 6.27%.

With `Cc1nc(N(C)C)nc(C)c1NC(=O)c1ccccc1F`, the cytotoxicity at 10 µM came out at 41.7%.

On to `CCS(=O)(=O)NCc1nc(C)cc(N2CCOCC2)n1`, for which the cytotoxicity at 10 µM is -0.978%.

With `CC(=O)NCc1noc2c1CN(Cc1ccsc1)CC2`, the cytotoxicity at 10 µM was -3.21%.

With `O=S(=O)(c1cccnc1)N1C[C@@H]2COC[C@]2(COCC2CC2)C1`, the cytotoxicity at 10 µM came out at 4.83%.

Take `Cc1ccc(CN2Cc3c(cnn3C)C(COCC3CC3)C2)s1` (configuration not stated): the cytotoxicity at 10 µM amounted to 3.91%.

Turning to `COc1ccc(N2CCCC3(C2)CN(c2nncs2)CCO3)cc1` (configuration not stated), the cytotoxicity at 10 µM came to 4.17%.

Consider `Cc1cc(=O)n(CC(=O)NC(C)C)c(Nc2ccc(F)c(C)c2)n1`, for which the cytotoxicity at 10 µM turned out to be 7.97%.

`CC(=O)Cn1nc(-c2ccccc2F)ccc1=O`: the cytotoxicity at 10 µM came out at 0.477%.

Turning to `CCc1nn(-c2cc(Oc3cc(C)ccc3C)nc(C)n2)c(N)c1C#N`, the cytotoxicity at 10 µM was determined as 58.4%.

As for `Cc1ccc(C)c(-c2csc(N)c2C#N)c1`, the cytotoxicity at 10 µM stood at 5.47%.

On to `Cc1nnsc1C(=O)N1CCC(c2nc3ccccc3[nH]2)CC1`, for which the cytotoxicity at 10 µM amounted to 2.5%.

Take `CCCn1c(NCCc2ccccc2)nc2c(C)nn(C)c2c1=O`: the cytotoxicity at 10 µM worked out at 66.4%.

As for `CC(C)CN1CCN(C(=O)c2[nH]nnc2Nc2ccccc2F)CC1`, the cytotoxicity at 10 µM worked out at 18.7%.

As to `Cc1cnc(Nc2cccc(C3CCCN3Cc3cn(C)nc3C)n2)s1` (configuration not stated), the cytotoxicity at 10 µM was 13.2%.

For `O=C(c1cncs1)N1CCC(Cc2cnc3[nH]ccc3c2)CC1`, the cytotoxicity at 10 µM is -3.94%.

`Cc1ccccc1-c1cncc(C2CCN(C3CCOCC3)CC2)n1`: the cytotoxicity at 10 µM is -2.81%.

As for `NCCC(=O)N1CCC2(CC1)CN(C(=O)Cc1ccc(Cl)cc1)CCO2`, the cytotoxicity at 10 µM amounted to 2.24%.

In the case of `CC(C)COc1cncc(NCc2nnc3ccccn23)n1`, the cytotoxicity at 10 µM turned out to be 13.1%.

`CC(Cc1cccc(Cl)c1)NC(=O)NCc1ncnn1C` (configuration not stated): the cytotoxicity at 10 µM came out at 8.52%.

Turning to `CC(C)c1cc(NC(=O)CNC2CCc3ncnn3C2)on1` (configuration not stated), the cytotoxicity at 10 µM amounted to 4.44%.

Regarding `O=c1n(CCNc2cccc3ccccc23)nc2ccccn12`, the cytotoxicity at 10 µM stood at 0.392%.

`Cc1cnn(C2CCCN(C(=O)c3cc[nH]n3)C2)c1` (configuration not stated): the cytotoxicity at 10 µM is -18.3%.

Turning to `CN(c1ncc(S(N)(=O)=O)s1)C1CCc2ccccc2C1` (configuration not stated), the cytotoxicity at 10 µM was 11.1%.

For `CC(C)Oc1ncccc1CNC(=O)N1CCOCC1`, the cytotoxicity at 10 µM was -40.6%.

For the compound `Cc1nc(C)c(S(=O)(=O)NC(=O)c2ccoc2)s1`, the cytotoxicity at 10 µM was -6.91%.

As for `N#Cc1ncn(CCS(=O)(=O)c2ccccc2)n1`, the cytotoxicity at 10 µM is 1.18%.

With `CSc1cc2c(cc1NC(=O)NCCn1ccnc1)OCCO2`, the cytotoxicity at 10 µM was -8.28%.

In the case of `CC(C)(C)OC(=O)NCCc1csc(N2CCCC2)n1`, the cytotoxicity at 10 µM stood at 24.9%.

Turning to `Cc1ccsc1C(=O)NC1CCN(c2cnn(C)c2)C1=O` (configuration not stated), the cytotoxicity at 10 µM was -7.11%.

For the compound `CC(C)C(O)C1(CNC(=O)Nc2ccc(CN3CCOC3=O)cc2)CC1` (configuration not stated), the cytotoxicity at 10 µM was -5.09%.

`O=C(Nc1ccnc(OC2CCOC2)c1)c1ccccc1Cl` (configuration not stated): the cytotoxicity at 10 µM was found to be 8.5%.

On to `COCCNC(=O)Nc1cccc2c1CCN(S(C)(=O)=O)C2`, for which the cytotoxicity at 10 µM is 7.37%.

With `N#CCCCOc1cccnc1NC(=O)Cc1ccccc1F`, the cytotoxicity at 10 µM was -2.27%.

`CN(Cc1ccccc1)CC(C)(C)NC(=O)c1cnccn1`: the cytotoxicity at 10 µM stood at 6.95%.

For `Cc1cccc(C(C)NCC2CCS(=O)(=O)CC2)c1` (configuration not stated), the cytotoxicity at 10 µM is -2.67%.

For `Cc1noc(OCc2ccc(C#N)cc2)n1`, the cytotoxicity at 10 µM was -10.2%.

Turning to `CCc1noc(C(C)SCCS(C)(=O)=O)n1` (configuration not stated), the cytotoxicity at 10 µM is 5.5%.

For the compound `CC(C)(C)OC(=O)NC(C)(C(N)=O)c1cccc(Cl)c1` (configuration not stated), the cytotoxicity at 10 µM is 18.3%.

Take `CN1CCN(c2ccccc2NC(=O)NCCc2ccccc2)CC1`: the cytotoxicity at 10 µM was -4.63%.

As to `CC(NCC(=O)Nc1ccc(N2CCCCCC2)cc1)c1cccs1` (configuration not stated), the cytotoxicity at 10 µM was 1.8%.

On to `CC(=O)NC1CCCN(Cc2ccc(-n3ccnc3)cc2)C1` (configuration not stated), for which the cytotoxicity at 10 µM was -57.4%.

For `Cn1ccnc1C(=O)NC[C@@H]1OC[C@H]2CN(S(C)(=O)=O)CC[C@H]21`, the cytotoxicity at 10 µM was -99.3%.

In the case of `CNC(=O)c1ncn2c1CN(CCC(C)C)S(=O)(=O)c1ccccc1-2`, the cytotoxicity at 10 µM is -78.8%.

Consider `CCc1ncnc2c1CCN(C(=O)c1cccn1C)CC2`, for which the cytotoxicity at 10 µM was -73.5%.

For the compound `O=C(c1ccncn1)N1C[C@H]2CCC[C@@]2(COCC2CCOCC2)C1`, the cytotoxicity at 10 µM was -79.2%.

As to `Cc1nc2c(c(NCCc3nccs3)n1)CCN(CC1CC1)CC2`, the cytotoxicity at 10 µM was -1.38%.

In the case of `CN(C)c1cnn(CC(=O)N2CCN(Cc3cccs3)CC2)c(=O)c1`, the cytotoxicity at 10 µM came to 1.72%.

Take `CS(=O)(=O)NCC(=O)N[C@H]1CN(CC2CC2)C[C@@H]1c1ccccc1`: the cytotoxicity at 10 µM is -0.29%.

In the case of `CCc1nc(CCn2ccnc2-c2nccn2C)no1`, the cytotoxicity at 10 µM was -50.2%.

Turning to `COc1cccc(C(=O)N2CCN(C(=O)CCCc3cn[nH]c3)CC2)c1`, the cytotoxicity at 10 µM is -1.3%.

With `COCCc1noc(C2CCCN(c3nc(N)nc4c3CCCC4)C2)n1` (configuration not stated), the cytotoxicity at 10 µM is 48.1%.

Regarding `CC(=O)N[C@@H]1CN(c2nc(CO)cs2)C[C@H]1c1ccc(C)o1`, the cytotoxicity at 10 µM was -47%.

For `CCN1CC(C(=O)NCc2nn(CC)c3ccccc23)CCC1=O` (configuration not stated), the cytotoxicity at 10 µM was -5.83%.

On to `O=C(CO)N1CCCC(N2CCN(c3ccccc3F)CC2)C1` (configuration not stated), for which the cytotoxicity at 10 µM was -49.1%.

For `CSc1ccc(CN2CCC(CCC(=O)Nc3ccccc3)CC2)cc1`, the cytotoxicity at 10 µM is 6.8%.

On to `CC(=O)N[C@H]1CN(S(=O)(=O)N(C)Cc2ccccc2)C[C@@H]1C1CC1`, for which the cytotoxicity at 10 µM was -144%.

On to `COc1cccc(N2CCN(C(C(=O)O)c3ccc(OC)nc3)CC2)c1` (configuration not stated), for which the cytotoxicity at 10 µM came to 14.5%.

`CCc1nc(NCCc2c(C)nn(CC)c2C)c2cnn(C)c2n1`: the cytotoxicity at 10 µM stood at 9.33%.

For `CCn1cc(CN2CCC(N3CCC(O)CC3)CC2)cc1C#N`, the cytotoxicity at 10 µM is 0.371%.

In the case of `CCN(CCn1c(=O)oc2ccccc21)CC1CCOCC1`, the cytotoxicity at 10 µM was -8.73%.

For `Cc1cc(N2CCC(NC(C)Cc3ccsc3)CC2)nc(N)n1` (configuration not stated), the cytotoxicity at 10 µM is 2.22%.

Consider `Cc1cccnc1CC(C)Nc1nc(N)nc2c1CCNC2` (configuration not stated), for which the cytotoxicity at 10 µM worked out at 2.09%.

Consider `NC1CCN(C2CCN(c3ccc(-c4ccco4)cc3)CC2)CC1`, for which the cytotoxicity at 10 µM amounted to 1.03%.

`COc1ccccc1OC1CN(C(=O)c2ccccc2C(C)=O)C1`: the cytotoxicity at 10 µM was found to be 7.6%.

Turning to `CN(C)CCCNC(=O)c1ccc(N(C)S(C)(=O)=O)cc1Cl`, the cytotoxicity at 10 µM was -6.3%.

`CCCN(CCOC)C(=O)c1cc(Cn2c(C)nc3ccccc32)[nH]n1`: the cytotoxicity at 10 µM turned out to be 21.8%.

Regarding `COCC1(C(=O)N[C@H]2CN(c3nnc(C)s3)C[C@@H]2C2CC2)CCC1`, the cytotoxicity at 10 µM is -129%.

For the compound `Cc1ccnc(NCc2cn3nc(C)sc3n2)n1`, the cytotoxicity at 10 µM was -0.449%.

As to `Cc1ccnc(NCCSc2nccn2C)n1`, the cytotoxicity at 10 µM is -42%.

Take `NCC(=O)N1CCCC1c1ccc(C(=O)NCc2ccoc2)s1` (configuration not stated): the cytotoxicity at 10 µM was found to be 1.68%.

`Cc1cc(N2CCCN(C(=O)Cc3ccc(O)c(Cl)c3)CC2)ccn1`: the cytotoxicity at 10 µM was -17.3%.

As for `c1cnc2c(C3CCN(Cc4ccsc4)CC3)n[nH]c2n1`, the cytotoxicity at 10 µM amounted to 1.34%.

On to `COc1ncc(C2(O)CCN(Cc3ccccc3O)CC2)c(OC)n1`, for which the cytotoxicity at 10 µM worked out at 2.33%.

As for `Cc1ccnc(NC(=O)c2[nH]nc(C(C)C)c2Br)c1`, the cytotoxicity at 10 µM was 12.9%.

Take `Cc1cnn(CC2CN(c3ncnc4ccccc34)CCO2)c1` (configuration not stated): the cytotoxicity at 10 µM came out at 6.57%.

For the compound `O=C(NCCNc1cnccn1)N1CCN(Cc2cccnc2)CC1`, the cytotoxicity at 10 µM was found to be 4.07%.

In the case of `COCC1CC2(CCN(c3ccccn3)CC2)CN1C(C)C` (configuration not stated), the cytotoxicity at 10 µM is -110%.

As to `c1csc(CN2CCO[C@@H]3CN(C4CCOCC4)C[C@@H]3C2)c1`, the cytotoxicity at 10 µM is -157%.

On to `Cc1ccc(CN2CCCC3(COCCN(Cc4c[nH]nn4)C3)C2)s1` (configuration not stated), for which the cytotoxicity at 10 µM was -1.31%.

Regarding `COCC1CN(C(=O)Cc2ccccn2)Cc2ncnn2C1` (configuration not stated), the cytotoxicity at 10 µM is -2.47%.

`Cn1cnc2c1C(COCC1CCOCC1)CN(C(=O)c1ccco1)C2` (configuration not stated): the cytotoxicity at 10 µM is -75.5%.

For the compound `Cc1csc(CN2CCC[C@]3(C[C@@H](Oc4ccccn4)CO3)C2)n1`, the cytotoxicity at 10 µM is -141%.

With `COc1c(CNCc2ccc(C(=O)N3CCCC3)cc2)c(C)nn1C`, the cytotoxicity at 10 µM was -3.23%.

For the compound `Cc1cccc(CN2C[C@@H]3COC[C@]3(CNC(=O)C3CCC3)C2)c1`, the cytotoxicity at 10 µM is -112%.

For the compound `COc1ccccc1CN1CC[C@H]2C[C@H](C(=O)N3CCCC3)O[C@H]2C1`, the cytotoxicity at 10 µM is -2.24%.

In the case of `CN(C)C(=O)CC1CC2(CCN(Cc3ccsc3)CC2)c2ccccc21` (configuration not stated), the cytotoxicity at 10 µM is 1.13%.

In the case of `CNC(=O)COC1COC2(CCN(c3ccc(C#N)cc3)CC2)C1` (configuration not stated), the cytotoxicity at 10 µM was -75.7%.

With `c1ccc(CNCC2Cn3nnc(-c4ccncc4)c3CO2)nc1` (configuration not stated), the cytotoxicity at 10 µM is -1.99%.

Take `CCCS(=O)(=O)N1C[C@@H]2CN(Cc3cnn(C)c3)CCO[C@@H]2C1`: the cytotoxicity at 10 µM was found to be 0.835%.

Take `CN(C)c1ncnc2c1CCN(CC1CCOCC1)CC2`: the cytotoxicity at 10 µM was -69.6%.

On to `Cc1ccc(C(=O)N2Cc3c(CN4CCCCC4)nn(C)c3C2)cc1C`, for which the cytotoxicity at 10 µM was -2.81%.

For `CCS(=O)(=O)N1CCC2(CC1)CC(COC)N(c1ncccn1)C2` (configuration not stated), the cytotoxicity at 10 µM was 5.57%.

As to `O=C(NC1CCC1)[C@H]1C[C@H]2CN(CC3CC3)C[C@@H]1O2`, the cytotoxicity at 10 µM amounted to 7.55%.
